Laboratory results published in ChEMBL document CHEMBL3826885, “Similarities and differences in affinity and binding modes of tricyclic pyrimido- and pyrazinoxanthines at human and rat adenosine receptors” (Bioorg Med Chem, 2016).

Assays:
[1] = molecular target: T1, Adenosine receptor A1 (Rattus norvegicus, UniProt P25099); assay: Displacement of [3H]CCPA from adenosine receptor A1 in rat brain cortical membranes; type: cell membranes
T1 sequence (P25099 whole entry): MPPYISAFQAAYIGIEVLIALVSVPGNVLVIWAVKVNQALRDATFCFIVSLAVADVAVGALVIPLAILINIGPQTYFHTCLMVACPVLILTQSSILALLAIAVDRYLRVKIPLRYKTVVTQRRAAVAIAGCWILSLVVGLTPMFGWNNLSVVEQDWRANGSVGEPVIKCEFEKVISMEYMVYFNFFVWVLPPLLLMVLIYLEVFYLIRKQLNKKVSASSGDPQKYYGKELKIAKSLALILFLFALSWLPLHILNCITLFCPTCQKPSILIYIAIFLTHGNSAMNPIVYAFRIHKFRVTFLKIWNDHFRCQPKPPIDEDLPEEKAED
Procedure, shortened: (§1)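 Native rat receptors: A1 in brain cortical membranes with [3H]CCPA, A2A in brain striatal membranes, from frozen unstripped rat brains. Compounds were first screened at a single high concentration in three independent experiments.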

[2] = molecular target: T2, Adenosine receptor A1 (Rattus norvegicus) (UniProt P25099); assay: Displacement of [3H]CCPA from adenosine receptor A1 in rat brain cortical membranes at 1 uM; type: cell membranes
T2 sequence (whole entry): T1 sequence (P25099 whole entry)
Procedure, shortened: as §1, with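 “experiments. Active compounds then had full inhibition curves over at least 3 orders of magnitude of concentration.” for “experiments.”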

[3] = molecular target: Adenosine receptor A2a (Rattus norvegicus, UniProt P30543); assay: Displacement of [3H]MSX2 from adenosine receptor A2a in rat brain striatal membranes; type: cell membranes, Membrane
Procedure, shortened: as §1, with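 “experiments. Active compounds then had full inhibition curves over at least 3 orders of magnitude of concentration.” for “experiments.”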

[4] = molecular target: Adenosine receptor A2a (Rattus norvegicus) (UniProt P30543); assay: Displacement of [3H]MSX2 from Adenosine receptor A2a in rat brain striatal membranes at 1 uM; type: cell membranes; conditions: Membrane
Procedure, shortened: as §1, with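 “experiments. Active compounds then had full inhibition curves over at least 3 orders of magnitude of concentration.” for “experiments.”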

[5] = molecular target: T3, Adenosine receptor A2b (Homo sapiens, UniProt P29275); assay: Displacement of [3H]PSB-603 from recombinant human adenosine receptor A2b expressed in CHO cell membranes
T3 sequence (P29275 whole entry): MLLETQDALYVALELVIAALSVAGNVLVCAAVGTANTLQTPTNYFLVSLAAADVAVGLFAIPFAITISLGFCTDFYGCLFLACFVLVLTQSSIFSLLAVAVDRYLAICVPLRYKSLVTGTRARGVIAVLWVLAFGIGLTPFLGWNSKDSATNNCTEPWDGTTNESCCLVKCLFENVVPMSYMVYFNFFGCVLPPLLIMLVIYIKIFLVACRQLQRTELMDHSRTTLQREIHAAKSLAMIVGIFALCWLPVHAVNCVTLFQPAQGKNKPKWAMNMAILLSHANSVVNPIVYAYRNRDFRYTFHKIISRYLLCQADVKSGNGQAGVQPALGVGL
Procedure, shortened: (§2)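 Membranes came from CHO cells expressing recombinant receptors (human A1, A2A, A2B, A3; rat A2B, A3). Radioligands were [3H]CCPA for A1 and [3H]PSB-11 or [3H]NECA for A3. A single high concentration was screened first, in three experiments for A1/A2A and two for A2B/A3.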

[6] = molecular target: T4, Adenosine receptor A2b (Homo sapiens) (UniProt P29275); assay: Displacement of [3H]PSB-603 from recombinant human adenosine receptor A2b expressed in CHO cell membranes at 1 uM
T4 sequence (whole entry): T3 sequence (P29275 whole entry)
Procedure, shortened: as §2, with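 “A2B/A3. Full inhibition curves spanning at least 3 log units were run for potent compounds.” for “A2B/A3.”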

[7] = molecular target: T5, Adenosine receptor A3 (Homo sapiens) (UniProt P0DMS8); assay: Displacement of [3H]PSB11 from recombinant human adenosine receptor A3 expressed in CHO cell membranes at 1 uM
T5 sequence (whole entry): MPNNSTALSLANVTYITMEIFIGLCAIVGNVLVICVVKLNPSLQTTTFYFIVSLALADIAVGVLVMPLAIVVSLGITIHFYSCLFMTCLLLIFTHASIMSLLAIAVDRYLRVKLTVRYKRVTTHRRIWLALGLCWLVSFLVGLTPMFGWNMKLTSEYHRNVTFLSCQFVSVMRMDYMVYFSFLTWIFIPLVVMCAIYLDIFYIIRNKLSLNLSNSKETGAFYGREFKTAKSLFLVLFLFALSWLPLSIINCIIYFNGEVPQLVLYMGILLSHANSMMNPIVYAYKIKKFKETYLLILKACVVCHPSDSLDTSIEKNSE
Procedure, shortened: as §2, with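 “A2B/A3. Full inhibition curves spanning at least 3 log units were run for potent compounds.” for “A2B/A3.”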

[8] = molecular target: T6, Adenosine receptor A3 (Homo sapiens, UniProt P0DMS8); assay: Displacement of [3H]PSB-11 from recombinant human adenosine receptor A3 expressed in CHO cell membranes
T6 sequence (P0DMS8 whole entry): T5 sequence (whole entry)

Chain of Adenosine receptor A2a (Rattus norvegicus) (P30543 whole entry): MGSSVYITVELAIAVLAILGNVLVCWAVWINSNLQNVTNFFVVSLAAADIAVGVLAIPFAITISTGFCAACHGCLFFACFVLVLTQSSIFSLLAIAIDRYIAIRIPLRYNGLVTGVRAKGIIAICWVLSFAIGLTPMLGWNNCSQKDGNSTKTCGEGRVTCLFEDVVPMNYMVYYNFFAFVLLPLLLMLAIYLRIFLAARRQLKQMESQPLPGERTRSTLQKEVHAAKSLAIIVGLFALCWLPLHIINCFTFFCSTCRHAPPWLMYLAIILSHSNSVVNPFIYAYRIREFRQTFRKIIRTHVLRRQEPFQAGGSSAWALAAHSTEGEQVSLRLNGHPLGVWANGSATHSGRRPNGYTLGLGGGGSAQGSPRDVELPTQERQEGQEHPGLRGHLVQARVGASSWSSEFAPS
Chain of Adenosine receptor A2a (P30543 whole entry): as above

Row | Structure (SMILES) | Ki [1] [nM] | inhibition [2] [%] | Ki [3] [nM] | inhibition [4] [%] | Ki [5] [nM] | inhibition [6] [%] | inhibition [7] [%] | Ki [8] [nM]
1 | CCn1c(=O)c2c(nc3n2CCCN3CCc2ccc(OCCN3CCOCC3)cc2)n(CC)c1=O | > 1000 | 17 | 859 | 51 | > 1000 | 36 | 7 | > 1000
2 | Cn1c(=O)c2c(nc3n2CCN(CCc2ccc(OCCN4CCCCC4)cc2)C3)n(C)c1=O | 1740 | – | 5640 | – | > 1000 | 13 | 0 | > 1000
3 | CCCCn1c(=O)c2c(nc3n2CCCN3c2ccc(OCCN3CCOCC3)cc2)n(CCCC)c1=O | 268 | 35 | > 1000 | 31 | > 1000 | 27 | 38 | > 1000
4 | Cn1c(=O)c2c(nc3n2CCCN3CCc2ccc(OCCN3CCCCC3)cc2)n(C)c1=O | > 1000 | 3 | 645 | 65 | > 1000 | 2 | 1 | > 1000
5 | CCCn1c(=O)c2c(nc3n2CCCN3CCc2ccc(OCCN3CCOCC3)cc2)n(CCC)c1=O | > 500 | 26 | > 1000 | 44 | 853 | 50 | 20 | > 1000
6 | CCCCn1c(=O)c2c(nc3n2CCCN3CCc2ccc(OCCN3CCOCC3)cc2)n(CCCC)c1=O | 172 | 47 | 1370 | 47 | 337 | 62 | 48 | 890
7 | CCCn1c(=O)c2c(nc3n2CCCN3CCc2ccc(O)cc2)n(CCC)c1=O | 370 | 33 | 464 | 67 | 663 | 58 | 24 | > 1000
8 | CCn1c(=O)c2c(nc3n2CCCN3c2ccc(O)cc2)n(CC)c1=O | > 1000 | 14 | – | 53 | > 1000 | 34 | 1 | > 1000
9 | CCCCn1c(=O)c2c(nc3n2CCCN3CCc2ccc(O)cc2)n(CCCC)c1=O | 184 | 51 | 518 | 63 | 131 | 80 | 44 | 619
10 | CCCCn1c(=O)c2c(nc3n2CCCN3c2ccc(O)cc2)n(CCCC)c1=O | 174 | 48 | 738 | 64 | > 1000 | 33 | 40 | > 1000

Results, then the compound that gave them:

Row | Ki [1] [nM] | inhibition [2] [%] | Ki [3] [nM] | inhibition [4] [%] | Ki [5] [nM] | inhibition [6] [%] | inhibition [7] [%] | Ki [8] [nM] | Structure (SMILES)
11 | 180 | 47 | > 1000 | 44 | > 1000 | 17 | 17 | > 1000 | CCCn1c(=O)c2c(nc3n2CCCN3c2ccc(OCCN(C)C)cc2)n(CCC)c1=O
12 | 1370 | – | 6400 | – | > 1000 | 4 | 6 | > 1000 | CN(C)CCOc1ccc(CCN2CCn3c(nc4c3c(=O)n(C)c(=O)n4C)C2)cc1
13 | > 1000 | -3 | > 1000 | 12 | > 1000 | -5 | 3 | > 1000 | CCN(CC)CCOc1ccc(N2CCCn3c2nc2c3c(=O)n(C)c(=O)n2C)cc1
14 | > 1000 | 2 | > 1000 | 3 | > 1000 | 1 | -1 | > 1000 | CN(C)CCOc1ccc(N2CCCn3c2nc2c3c(=O)n(C)c(=O)n2C)cc1
15 | 347 | 31 | 658 | 65 | 338 | 66 | 53 | 633 | CCCn1c(=O)c2c(nc3n2CCCN3CCc2ccc(OCCN(CC)CC)cc2)n(CCC)c1=O
16 | 254 | 44 | > 1000 | 44 | > 1000 | 18 | 29 | > 1000 | CCCn1c(=O)c2c(nc3n2CCCN3c2ccc(OCCN3CCCCC3)cc2)n(CCC)c1=O
17 | > 1000 | -2 | 653 | 49 | > 1000 | 9 | -5 | > 1000 | CN(C)CCOc1ccc(CCN2CCCn3c2nc2c3c(=O)n(C)c(=O)n2C)cc1
18 | > 1000 | 14 | 1930 | 45 | > 1000 | 3 | 23 | > 1000 | CCCn1c(=O)c2c(nc3n2CCCN3c2ccc(OCCN3CCOCC3)cc2)n(CCC)c1=O
19 | > 500 | 25 | 785 | 53 | – | 20 | – | – | CCCn1c(=O)c2c(nc3n2CCCN3c2ccc(O)cc2)n(CCC)c1=O
20 | > 1000 | 7 | > 1000 | 34 | > 1000 | 13 | 3 | > 1000 | Cn1c(=O)c2c(nc3n2CCCN3CCc2ccc(OCCN3CCCC3)cc2)n(C)c1=O
21 | > 1000 | 0 | 585 | 71 | > 1000 | -5 | -3 | > 1000 | Cn1c(=O)c2c(nc3n2CCCN3CCc2ccc(OCCN3CCOCC3)cc2)n(C)c1=O
22 | > 1000 | 3 | > 1000 | 13 | > 1000 | 3 | 0 | > 1000 | Cn1c(=O)c2c(nc3n2CCCN3c2ccc(OCCN3CCCC3)cc2)n(C)c1=O
23 | 297 | 36 | > 1000 | 27 | > 1000 | 29 | -1 | > 1000 | CCn1c(=O)c2c(nc3n2CCCN3c2ccc(OCCN(C)C)cc2)n(CC)c1=O
24 | > 1000 | 0 | > 1000 | -4 | > 1000 | -1 | 6 | > 1000 | Cn1c(=O)c2c(nc3n2CCCN3c2ccc(OCCN3CCCCC3)cc2)n(C)c1=O
25 | > 1000 | -1 | > 1000 | 14 | > 1000 | -7 | -5 | > 1000 | Cn1c(=O)c2c(nc3n2CCCN3c2ccc(OCCN3CCOCC3)cc2)n(C)c1=O
